Data set [1] is described as follows: Apparent permeability across apical to basolateral side in human Caco-2 cells at 10 uM pH 7.4 measured after 2 hrs by LC-MS/MS analysis. To be noted: caco-2, pH 7.4, 2 h. Type of data set: ADME, cell-based. In a few lines: (§1)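 Caco-2 cells grown in DMEM with 10% FBS, penicillin and streptomycin for 10 days, then plated; monolayer confluency checked by TEER. Compound at 10 μM (1% DMSO) in HBSS pH 7.4 added to apical or basal wells and incubated 2 h at 37 °C. Lucifer yellow used to confirm membrane integrity afterwards. Both chambers quantified by LC-MS/MS against a matrix-matched standard curve.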
A general note: Caco-2 cells form a polarised layer with tight junctions and transporters.

Data set [2] is described as follows: Permeability of compound at pH 7.4 by PAMPA assay. The class given is ADME. In short, it runs like this:
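Passive diffusion across an artificial membrane of 2% phosphatidylcholine in dodecane. Test compound at 10 μM was incubated 16 h at 30 °C, with donor pH 5, 6.5 or 7.4.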

Data set [3] can be described thus: Apparent permeability across basolateral to apical side in human Caco-2 cells at 10 uM pH 7.4 measured after 2 hrs by LC-MS/MS analysis. Type of data set: ADME, cell-based. The settings on record: caco-2, pH 7.4, 2 h. In short, it runs like this:
as §1

The target of data set [4] is T1, Protein-cysteine N-palmitoyltransferase HHAT (Homo sapiens, UniProt Q5VTY9). Kind of data set: Inhibition of HHAT in human HEK293a SHH+ cells incubated with compound for 24 hrs followed by transferred into SHH-Light2 cells cellular incubated for 48 hrs by Renilla/Firefly luciferase reporter assay. Type of data set: cell-based, HEK293-A. In short, it runs like this: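 HEK293a SHH+ cells (120,000/well) were given compound (0.041–30 μM final) or 0.2% DMSO for 24 h. Conditioned medium was cleared at 1000g and added to SHH-Light2 cells (NIH3T3-derived, Gli-Firefly plus constitutive Renilla) in triplicate wells for 48 h.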

The target in data set [5] is T1, Protein-cysteine N-palmitoyltransferase HHAT. Kind of data set: Inhibition of human recombinant HHAT using SHH-FAM peptide as substrate at 50 uM for 30 mins by acylation coupled lipophilic induction of polarization (acyl-cLIP) assay relative to control. In a few lines: (§2)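 DDM-solubilized recombinant HHAT mixed with SHH N-terminal FAM peptide and inhibitor or DMSO in MES buffer pH 6.5 with DTT, TCEP and BSA. Reaction started with palmitoyl-CoA; fluorescence anisotropy followed over 30 min in quadruplicate wells. Initial rates from linear regression were normalized to DMSO and no-enzyme controls.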

Data set [6] shares this target. The experiment in a line: Inhibition of human recombinant HHAT using SHH-FAM peptide as substrate at 25 uM for 30 mins by acylation coupled lipophilic induction of polarization (acyl-cLIP) assay relative to control. In short, it runs like this:
as §2

Data set [7] in a line: Cytotoxicity against human SHH+ HEK293a cells assessed as cell viability measured after 72 hrs by MTS assay. The class given is toxicity, cell-based, HEK293-A. In short, it runs like this: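 HEK293a SHH+ cells seeded at 5000/well and cultured 24 h. They were then exposed 72 h to vehicle, puromycin (2 μg/mL) or compound (0.14–100 μM final) in DMEM with 10% FBS. MTS/PMS added for 3 h at 37 °C and absorbance read at 490 nm. Signal normalized to vehicle and puromycin; CC50 from a variable-slope sigmoidal fit.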
In general terms: Formazan colour is commonly taken as a measure of viable cells.

Data set [8] addresses T1, Protein-cysteine N-palmitoyltransferase HHAT. The experiment in a line: Inhibition of human recombinant HHAT using SHH-FAM peptide as substrate for 30 mins by acylation coupled lipophilic induction of polarization (acyl-cLIP) assay. In short, it runs like this: as §2
Data set [9] in a line: Cytotoxicity against human SHH+ HEK293a cells assessed as cell viability at 25 uM measured after 72 hrs by MTS assay relative to control. Type of data set: toxicity, cell-based, HEK293-A. The settings on record: read-out: Activity.
Data set [10] can be described thus: Cytotoxicity against human SHH+ HEK293a cells assessed as cell viability at 12.5 uM measured after 72 hrs by MTS assay relative to control. To be noted: read-out: Activity. The class given is toxicity, cell-based, HEK293-A.

As usually defined, the EC50 is the midpoint of the concentration-response curve. One may read the inhibition as the percentage by which the read-out fell short of the control. As usually defined, the CC50 is the concentration that lowers cell viability or growth by half. As a reminder, the IC50 is the concentration at which inhibition is half-maximal.

T1 sequence (Q5VTY9 whole entry): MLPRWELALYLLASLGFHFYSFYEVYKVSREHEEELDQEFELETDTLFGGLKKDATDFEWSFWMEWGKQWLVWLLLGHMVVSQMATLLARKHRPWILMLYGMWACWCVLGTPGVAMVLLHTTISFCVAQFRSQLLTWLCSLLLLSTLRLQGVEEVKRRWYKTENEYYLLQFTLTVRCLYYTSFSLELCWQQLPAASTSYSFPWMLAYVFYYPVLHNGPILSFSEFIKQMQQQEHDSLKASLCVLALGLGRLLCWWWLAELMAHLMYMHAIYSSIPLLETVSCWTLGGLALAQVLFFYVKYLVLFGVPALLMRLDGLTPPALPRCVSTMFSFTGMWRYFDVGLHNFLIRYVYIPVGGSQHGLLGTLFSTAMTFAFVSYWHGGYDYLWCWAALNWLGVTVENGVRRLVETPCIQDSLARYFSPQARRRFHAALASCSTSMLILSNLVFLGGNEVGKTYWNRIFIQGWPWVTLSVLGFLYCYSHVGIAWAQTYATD

On to `CCC(C)CNCC(=O)N1CCc2sccc2C1c1cccc(C)n1` (racemic), for which the permeability result in [1], in data set [2] and in data set [3] was “Permeable” throughout. `Cc1cccc([C@@H]2c3ccsc3CCN2C(=O)CNCC(C)C)n1`: in [4], the concentration for a half-maximal effect (EC50) was over 30 µM.

As to `N[C@@H](Cc1ccccc1)C(=O)N1CCc2sccc2C1c1ccccc1` (stereo partly drawn), the inhibition in data set [5] came to 6%; in data set [6] it was 3%. Regarding `CCC(C)CNCC(=O)N1CCc2ccccc2C1c1ccccc1` (stereo not drawn), in data set [2], the permeability entry is “Permeable”. Still for that read-out and setting: in the case of `CCC(C)CNCC(=O)N1CCc2sccc2C1c1cccc(C)c1` (stereo not drawn) it was “Impermeable”.

On to `COc1ccccc1C1c2ccsc2CCN1C(C)=O` (stereo not drawn), for which, in [5], the inhibition came out at 91%. As to `Cc1cccc(C2c3ccsc3CCN2C(=O)NCCCC(C)C)n1` (stereo not drawn), the inhibition in data set [5] was determined as 53%; in data set [6], 31%. Besides, the CC50 at 72 h in data set [7] was found to be 6.1 µM. Moreover, in data set [8], the concentration for half-maximal inhibition (IC50) came out at 42.3 µM. Besides, the viability at 72 h, 25 µM in [9] turned out to be 22%. The viability at 72 h, 12.5 µM in data set [10] came to 32%. As for `c1ccc(C2NCCc3sccc32)cc1` (stereo not drawn), in [5], the inhibition came out at 16%. Consider `CC(=O)N1CCc2ccccc2C1c1ccccc1` (stereo not drawn), for which the permeability entry in data set [2] is “Permeable”. For the molecule `CC(=O)N1CCc2sccc2C1c1ccccc1` (stereo not drawn), the permeability result in data set [2] is “Permeable”. Turning to `C=CCNCC(=O)N1CCc2sccc2C1COc1ccc(Cl)cc1` (stereo not drawn), the permeability entry in data set [1], in data set [2] and in data set [3] was “Permeable” each time. In the case of `CC(=O)N1CCc2sccc2[C@@H]1c1cccc(C)n1`, the inhibition in data set [5] is 56%.

As to `CCC(C)CNCC(=O)N1CCc2sccc2C1c1ccccc1O` (stereo not drawn), the 50% inhibitory concentration (IC50) in data set [8] is 4.79 µM.
